Measured values taken from BindingDB's records for doi:10.1021/acs.jmedchem.8b01402 (University of Bristol, 2019).

Target: Transcriptional enhancer factor TEF-1 (Homo sapiens, UniProt P28347)
Experiment: Inhibition of NL-tagged YAP (unknown origin) interaction with myc-tagged human TEAD1 preincubated for 1 hr followed by NL-tagged YAP addition by NanoGlo assay
In short: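 Myc-TEAD1 from transfected HeLa lysate was captured with anti-myc antibody on protein-G-coated 96-well plates. Wells were pretreated with compound in PBS for 1 h at 4 °C, then co-incubated with lysate from HeLa cells expressing YAP–nanoluciferase. After four PBS washes, bound YAP–NL was read with NanoGlo.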

Chain of Transcriptional enhancer factor TEF-1 (P28347 whole entry): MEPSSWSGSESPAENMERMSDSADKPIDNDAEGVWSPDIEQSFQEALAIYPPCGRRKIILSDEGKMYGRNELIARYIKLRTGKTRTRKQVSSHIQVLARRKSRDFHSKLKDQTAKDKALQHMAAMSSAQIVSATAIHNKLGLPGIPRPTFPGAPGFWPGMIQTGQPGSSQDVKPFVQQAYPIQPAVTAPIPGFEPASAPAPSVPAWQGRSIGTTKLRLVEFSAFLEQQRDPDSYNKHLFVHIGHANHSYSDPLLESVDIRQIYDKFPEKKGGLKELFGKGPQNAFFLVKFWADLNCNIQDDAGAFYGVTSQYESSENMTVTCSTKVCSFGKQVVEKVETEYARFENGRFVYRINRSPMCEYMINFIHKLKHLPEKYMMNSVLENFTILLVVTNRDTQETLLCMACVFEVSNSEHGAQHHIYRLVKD

- IC50: 48 µM
Compound: Cc1ccc2c(c1)c1c3n2CCN(C[C@H](O)CN2CCN(C(=O)c4ccco4)CC2)[C@@H]3CCC1
